Measurements from different studies.
Each line is one published result; the experiments were not run side by side.
Target: Protein kinase C iota type (PRKCI, Homo sapiens, UniProt P41743)
One construct used (P41743 1-596): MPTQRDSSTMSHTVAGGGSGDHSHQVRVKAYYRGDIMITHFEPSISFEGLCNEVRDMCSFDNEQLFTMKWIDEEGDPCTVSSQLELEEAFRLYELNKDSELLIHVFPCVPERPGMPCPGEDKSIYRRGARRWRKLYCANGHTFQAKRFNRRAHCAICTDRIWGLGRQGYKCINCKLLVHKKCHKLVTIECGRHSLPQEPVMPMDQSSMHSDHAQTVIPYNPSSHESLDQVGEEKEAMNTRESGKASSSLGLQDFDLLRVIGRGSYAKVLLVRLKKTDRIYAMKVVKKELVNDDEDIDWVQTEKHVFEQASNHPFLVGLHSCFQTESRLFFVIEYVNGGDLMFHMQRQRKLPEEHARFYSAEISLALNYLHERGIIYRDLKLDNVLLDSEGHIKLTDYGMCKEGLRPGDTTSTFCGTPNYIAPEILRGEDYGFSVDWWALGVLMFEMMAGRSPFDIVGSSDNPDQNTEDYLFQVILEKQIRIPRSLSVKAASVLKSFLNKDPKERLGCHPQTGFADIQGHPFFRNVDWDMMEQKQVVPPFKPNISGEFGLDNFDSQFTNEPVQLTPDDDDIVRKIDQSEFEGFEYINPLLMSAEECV

| SMILES | assay | setting | endpoint | result |
| --- | --- | --- | --- | --- |
| COc1cccc2c(NCc3ccccc3)nc(-n3c(N)nc4ccccc43)nc12 | target engagement in cells, inhibitor, chemoproteomics | 20 mM | inhibition | -13.3% |
| Cc1ccc(Nc2nccc(N(C)c3ccc4c(C)n(C)nc4c3)n2)cc1S(N)(=O)=O | enzyme activity | 0.5 µM | remaining activity | 96.1% |
| CCN(CC)c1ccc(C2=NNC(=O)CC2C)cc1[N+](=O)[O-] (stereo not shown) | enzyme activity, inhibitor | 10 µM | remaining activity | 108% |
| Cc1cnc(NC2CCOCC2)nc1-n1cnc(C(=O)NC(CN)c2cc(F)cc(Cl)c2)c1 (stereo not shown) | enzyme activity, inhibitor, radiometric | 1 µM | remaining activity | 106% |
| CC(C)(C)c1nc2c(s1)c1nc(N)ncc1c1ccc(NS(=O)(=O)c3c(F)cccc3F)c(F)c12 | enzyme activity, inhibitor, radiometric | 1 µM | remaining activity | 91% |
| COc1cc(Cl)c(C(=O)N[C@@H](CN[C@H]2CC[C@@H](N)CC2)Cc2ccc(C#N)cc2)cc1-c1ccc(CN[C@H](C)c2ccc(C)cc2)o1 | enzyme activity, inhibitor | 1 µM | remaining activity | 96% |
| Cc1ccc(NC(=O)c2ccc(C)c(C(F)(F)F)c2)cc1C#Cc1nn(C2CCC(O)CC2)c2ncnc(N)c12 (stereo not shown) | cell-free assay | 10 µM | remaining signal | 91% |
| Cc1ccc(C(=O)Nc2ccc(CN3CCN(C)CC3)c(C(F)(F)F)c2)cc1C#Cc1cnc2cccnn12 | enzyme activity | 23.5 nM | remaining activity | 85% |
| C[C@@H]1CN(c2cc(-c3nn(C)c4ccc(OC5(C)CC5)cc34)ncn2)C[C@H](C)O1 | cell-free assay, competition with immobilised ligand | 1 µM | remaining binding | 100% |
| O=C1NC(=O)c2cc(Nc3ccc(F)cc3)c(Nc3ccc(F)cc3)cc21 | cell-free assay | 0.5 µM | remaining signal | 89% |
| CN(C)C1CCN(CC#Cc2nn(C3CCCC3)c3nc(NCc4ccccc4)ncc23)C1 (stereo not shown) | enzyme activity, inhibitor, FRET | 0.1 µM | inhibition | 9% |
| CCS(=O)(=O)c1cc2cc(C[C@@](O)(CC(C)(C)c3ccc(F)cc3C(N)=O)C(F)(F)F)[nH]c2cn1 | cell-free assay, competition with immobilised ligand | 1 µM | remaining binding | 100% |
| CCN(CC)CCNC(=O)c1c(C)[nH]c(/C=C2\C(=O)Nc3ccc(F)cc32)c1C | enzyme activity, inhibitor | 10 µM | inhibition | 1% |
| Nc1c(C(=O)NCc2ccc(C(=O)NCCCC3CCCCC3)cc2)cnn1-c1ccccc1 | cell-free assay, competition with immobilised ligand | 0.1 µM | remaining binding | 97% |
| Cc1sc(C(=O)NC2COC2)cc1-n1cc(NC(=O)Nc2c(F)cccc2Cl)cn1 | enzyme activity, inhibitor | 10 µM | remaining activity | 90.8% |
| C[C@H](c1cccc(C#N)c1)n1cc(Cl)cc(C(N)=O)c1=N | cell-free assay, competition with immobilised ligand | 1 µM | remaining binding | 100% |
| CCCS(=O)(=O)Nc1ccc(F)c(C(=O)c2c[nH]c3ncc(-c4ccc(Cl)cc4)cc23)c1F | enzyme activity, inhibitor | 1 µM | inhibition | < 10% |
| CO[C@@H](C)c1c(Nc2ccc([C@@H](N(C)C(=O)C3CCS(=O)(=O)CC3)C(F)(F)F)cc2)cnc2cc(Cl)nn12 | cell-free assay, competition with immobilised ligand | 1 µM | remaining binding | 76% |
| CCCOc1ccc(OC)c(F)c1C(=O)c1ccc(C(=O)N[C@@H]2CNC[C@H]2NC(=O)c2ccc3[nH]ncc3c2)cc1 | enzyme activity, inhibitor | 10 µM | remaining activity | 89% |
